Laboratory results from ChEMBL document CHEMBL1138152, “Design and synthesis of novel hydrazide-linked bifunctional peptides as delta/mu opioid receptor agonists and CCK-1/CCK-2 receptor antagonists” (J Med Chem, 2006).

Key:
[1] = biological target: Delta-type opioid receptor (Mus musculus, UniProt P32300); experiment: Agonist activity at delta opioid receptor by inhibition of muscle contraction in electrically stimulated isolated mouse vas deferens; type: functional, tissue-based
How it was run: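 Male ICR mouse vasa deferentia in 20-mL baths, 0.5 g tension, oxygenated Mg-free Krebs at 37 °C; field stimulation 0.1 Hz, 2.0 ms single pulses, supramaximal voltage. Tissue integrity checked with DPDPE (10 nM). Compound added cumulatively until maximal inhibition. Inhibition taken as mean contraction height for 1 min before dosing versus height 3 min after. IC50 from Hill-equation fit by nonlinear least squares.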

[2] = biological target: T1, Cholecystokinin receptor (Homo sapiens) (UniProt P32239+P32238); experiment: Agonist activity at CCK receptor of guinea pig ileum at 300 nM; type: functional, tissue-based; details: Cavia porcellus, target entry is the homologue from another species
How it was run: (§1)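 Guinea pig ileum LMMP strips (male Hartley), 20-mL baths, 1 g tension, oxygenated Krebs bicarbonate buffer, 37 °C. Tissue first challenged with 67 mM KCl to set maximal contraction. Test compound added to the bath; agonist activity taken as contraction height as a percentage of the maximal KCl contraction (A50).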

[3] = biological target: T1, Cholecystokinin receptor (Homo sapiens); experiment: Antagonist activity at CCK receptor by inhibition of CCK8-induced muscle contraction in unstimulated GPI/LMMP; type: functional; details: Cavia porcellus; target entry is the homologue from another species
How it was run: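 Male Hartley guinea pig ileum LMMP strips, 1 g tension, oxygenated Krebs bicarbonate buffer, 37 °C; 67 mM KCl sets maximal contractility. Initial noncumulative CCK-8 dose-response curve built. Test compound added without electrical stimulation; 3 min later the CCK-8 curve was rebuilt at an antagonist dose giving about a 3-fold rightward shift. Ke is the antagonist concentration halving CCK-8 activity.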

Mu-type opioid receptor = Mu-type opioid receptor (Cavia porcellus, UniProt P97266); experiment: Agonist activity at mu opioid receptor by inhibition of muscle contraction in electrically stimulated isolated guinea pig ileum; type: functional, tissue-based
How it was run: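 Longitudinal muscle–myenteric plexus strips from male Hartley guinea pig ileum, 1 g tension, oxygenated Krebs at 37 °C, 15 min equilibration. Stimulated at 0.1 Hz, 0.4 ms, supramaximal voltage. Integrity checked with PL-017 (10 nM). Compound added until maximal inhibition. Inhibition taken as contraction height 1 min before versus 3 min after dosing. IC50 from Hill-equation fit.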

[4] = biological target: Mu-type opioid receptor (Rattus norvegicus) (UniProt P33535); experiment: Inhibition of [35S]GTP-gamma-S binding to rat mu opioid receptor expressed in CHO cells; type: functional, cell-based
How it was run: (§2)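 CHO-expressed receptor membranes (10 µg) in 50 mM HEPES pH 7.4 with EDTA, 5 mM MgCl2, 30 µM GDP, DTT, 100 mM NaCl, PMSF, BSA and 0.1 nM [35S]GTPγS. Test drug at various concentrations, duplicate or triplicate, 90 min at 30 °C. Nonspecific binding with 10 µM GTPγS.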

[5] = Selectivity for human delta opioid receptor over rat mu opioid receptor
[6] = biological target: T1, Cholecystokinin receptor (Homo sapiens); experiment: Agonist activity at CCK receptor of guinea pig ileum at 1 uM; type: functional, tissue-based; details: Cavia porcellus, target entry is the homologue from another species; how it was run: as §1
[7] = biological target: Delta-type opioid receptor (Homo sapiens, UniProt P41143); experiment: Inhibition of [35S]GTP-gamma-S binding to human delta opioid receptor expressed in CHO cells; type: functional, cell-based; how it was run: as §2
[8] = biological target: T1, Cholecystokinin receptor (Homo sapiens); experiment: Antagonist activity at CCK receptor by inhibition of CCK8-induced muscle contraction in unstimulated GPI/LMMP at 1 uM; type: functional; details: Cavia porcellus, filed as partial agonist, target entry is the homologue from another species

T1 sequence (P32238 whole entry, looked up): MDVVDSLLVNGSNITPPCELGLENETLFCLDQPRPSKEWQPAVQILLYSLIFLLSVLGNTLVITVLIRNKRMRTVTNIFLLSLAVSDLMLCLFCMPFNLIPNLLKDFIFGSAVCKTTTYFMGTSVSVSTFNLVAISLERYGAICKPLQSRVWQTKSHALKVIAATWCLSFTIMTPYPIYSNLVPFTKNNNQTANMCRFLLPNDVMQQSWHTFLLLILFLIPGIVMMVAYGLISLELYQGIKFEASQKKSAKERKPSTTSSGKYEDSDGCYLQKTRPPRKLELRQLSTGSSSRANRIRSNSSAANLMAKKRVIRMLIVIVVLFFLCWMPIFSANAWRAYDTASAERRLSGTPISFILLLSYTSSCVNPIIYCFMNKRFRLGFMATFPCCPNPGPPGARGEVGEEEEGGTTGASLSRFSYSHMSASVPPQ
T1 sequence (P32239 whole entry, looked up): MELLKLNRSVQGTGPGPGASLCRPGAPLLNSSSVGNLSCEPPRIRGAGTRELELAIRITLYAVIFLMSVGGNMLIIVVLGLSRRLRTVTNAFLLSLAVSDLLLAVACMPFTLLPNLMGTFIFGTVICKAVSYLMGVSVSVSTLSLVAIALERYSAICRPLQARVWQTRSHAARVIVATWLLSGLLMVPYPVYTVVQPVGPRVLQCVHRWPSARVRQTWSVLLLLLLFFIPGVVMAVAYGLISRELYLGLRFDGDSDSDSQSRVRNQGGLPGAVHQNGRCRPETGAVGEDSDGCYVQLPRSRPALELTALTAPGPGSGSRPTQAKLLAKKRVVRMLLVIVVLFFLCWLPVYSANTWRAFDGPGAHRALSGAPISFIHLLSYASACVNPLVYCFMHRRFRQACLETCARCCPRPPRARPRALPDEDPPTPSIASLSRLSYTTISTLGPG
Sequence of Delta-type opioid receptor (Homo sapiens, UniProt P41143) (P41143 whole entry): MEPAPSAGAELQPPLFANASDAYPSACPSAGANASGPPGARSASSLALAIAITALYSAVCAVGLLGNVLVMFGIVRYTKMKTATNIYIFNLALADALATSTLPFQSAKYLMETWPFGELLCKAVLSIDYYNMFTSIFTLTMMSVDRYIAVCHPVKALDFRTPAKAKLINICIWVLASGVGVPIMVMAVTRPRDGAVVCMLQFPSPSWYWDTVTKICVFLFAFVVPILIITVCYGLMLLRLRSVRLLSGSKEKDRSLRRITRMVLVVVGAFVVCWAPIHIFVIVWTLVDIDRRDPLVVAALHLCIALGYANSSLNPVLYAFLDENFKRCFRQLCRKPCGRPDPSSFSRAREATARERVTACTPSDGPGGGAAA
Sequence of Mu-type opioid receptor (Rattus norvegicus) (P33535 whole entry): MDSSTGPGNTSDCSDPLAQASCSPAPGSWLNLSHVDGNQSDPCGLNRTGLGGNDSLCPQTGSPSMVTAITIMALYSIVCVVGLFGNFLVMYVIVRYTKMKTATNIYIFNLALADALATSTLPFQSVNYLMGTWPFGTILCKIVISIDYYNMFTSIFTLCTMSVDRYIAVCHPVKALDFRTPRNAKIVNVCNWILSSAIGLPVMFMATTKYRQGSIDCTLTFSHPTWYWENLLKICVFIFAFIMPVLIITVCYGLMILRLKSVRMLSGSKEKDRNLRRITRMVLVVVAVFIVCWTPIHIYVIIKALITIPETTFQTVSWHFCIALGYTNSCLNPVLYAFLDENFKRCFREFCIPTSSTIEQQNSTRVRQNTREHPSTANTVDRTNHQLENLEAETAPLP
Sequence of Mu-type opioid receptor (P97266 whole entry): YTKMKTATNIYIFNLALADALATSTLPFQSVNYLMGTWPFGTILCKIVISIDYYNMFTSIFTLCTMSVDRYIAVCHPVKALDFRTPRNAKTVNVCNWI
Sequence of Delta-type opioid receptor (Mus musculus, UniProt P32300) (P32300 whole entry): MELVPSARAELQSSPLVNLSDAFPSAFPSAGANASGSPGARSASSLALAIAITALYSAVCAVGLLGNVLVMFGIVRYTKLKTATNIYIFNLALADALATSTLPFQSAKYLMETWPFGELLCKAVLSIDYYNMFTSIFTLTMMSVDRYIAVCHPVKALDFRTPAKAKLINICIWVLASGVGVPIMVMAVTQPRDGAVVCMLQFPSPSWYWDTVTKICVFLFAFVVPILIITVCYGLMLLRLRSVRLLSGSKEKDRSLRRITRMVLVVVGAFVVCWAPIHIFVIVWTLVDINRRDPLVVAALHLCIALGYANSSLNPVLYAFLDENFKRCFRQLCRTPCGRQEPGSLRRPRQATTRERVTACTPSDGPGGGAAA

Row | SMILES | IC50 [1] | Activity [2] | Ke [3] | IC50 (Mu-type opioid receptor) | Emax [4] | Selectivity ratio [5] | Activity [6] | Emax [7] | Ke [8]
1 | CCCC[C@@H](C(=O)N[C@@H](CC(=O)O)C(=O)N[C@@H](Cc1ccccc1)C(N)=O)N(C)C(=O)[C@H](Cc1c[nH]c2ccccc12)NC(=O)CNC(=O)[C@@H](Cc1ccccc1)NC(=O)[C@H](Cc1ccc(O)cc1)NC(=O)[C@@H](N)CC(=O)O | 29 nM | 0% | 66 nM | 220 nM | – | – | – | – | –
2 | CCCC[C@H](NC(=O)[C@H](CC(=O)O)NC(=O)[C@H](Cc1ccccc1)NN[C@@H](Cc1ccccc1)C(=O)NCC(=O)N[C@H](C)C(=O)N[C@@H](Cc1ccc(O)cc1)C(=O)O)C(=O)N[C@H](Cc1cn(C(=O)OC23CC4CC(CC(C4)C2)C3)c2ccccc12)C(=O)O | – | – | 44 nM | – | 103% | 430 | 0% | 25% | –
3 | CCCC[C@@H](C(=O)N[C@H](Cc1cn(C(=O)OC(C)(C)C)c2ccccc12)C(=O)O)N(C)C(=O)[C@H](CC(=O)O)NC(=O)[C@H](Cc1ccccc1)NN[C@@H](Cc1ccccc1)C(=O)NCC(=O)N[C@H](C)C(=O)N[C@@H](Cc1ccc(O)cc1)C(=O)O | – | – | – | – | 130% | – | 5% | 120% | Partial agonist
